Common to all, as to type: functional, Salmonella enterica subsp. enterica serovar Typhimurium
The subject of test [1] is Salmonella typhimurium. Nature of the test: Mutagenicity determined by Ames assay in Salmonella Typhimurium strain TA98, without metabolic activation by Aroclor 1254 induced rat liver S9 at a dose of 0.5 ug/plate. Also noted: unit: revertants/plate. The gist of the method: (§1)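 Ames plate incorporation assay in TA98, modified per Claxton, with no S9 or cofactors added. Test compounds were given from DMSO solution. Each dose level was plated in duplicate on two or three separate occasions. Read-out is mean His+ revertants/plate.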

Test [2] has as its system Salmonella typhimurium. Description: (§2) Mutagenicity determined by Ames assay in Salmonella Typhimurium strain TA98, without metabolic activation by Aroclor 1254 induced rat liver S9 at a dose of 1.0 ug/plate. The gist of the method: (§3)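 Ames plate incorporation test following Claxton's modification, run without S9, with compounds dissolved in DMSO. Each dose was plated in duplicate on two or three separate occasions, and the value is the mean His⁺ revertants/plate. The positive control was 2-nitrofluorene at 3 μg/plate, with DMSO as the solvent control.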
For orientation: In the Ames test, an excess of revertant colonies over the control signals mutagenicity.

For test [3], the system named is Salmonella typhimurium. Nature of the test: (§4) Mutagenicity determined by Ames assay in Salmonella Typhimurium strain TA98, without metabolic activation by Aroclor 1254 induced rat liver S9 at a dose of 20 ug/plate. In a few lines:
as §3

Test [4] relates to Salmonella typhimurium. Nature of the test: (§5) Mutagenicity determined by Ames assay in Salmonella Typhimurium strain TA98, with metabolic activation by Aroclor 1254 induced rat liver S9 at a dose of 20 ug/plate. In a few lines:
(§6)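 Ames plate incorporation test following Claxton's modification, with compounds dissolved in DMSO. Each plate received 0.8 mg S9 protein from livers of Aroclor 1254-treated male rats plus NADPH-generating cofactors. Each dose was plated in duplicate on two or three separate occasions, and the value is the mean His⁺ revertants/plate. The positive control was 2-anthramine at 0.5 μg/plate, with DMSO as the solvent control.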

For test [5], the system named is Salmonella typhimurium. Description: (§7) Mutagenicity determined by Ames assay in Salmonella Typhimurium strain TA98, without metabolic activation by Aroclor 1254 induced rat liver S9 at a dose of 10 ug/plate. In a few lines: as §3
The subject of test [6] is Salmonella typhimurium. Nature of the test: (§8) Specific mutagenicity in the absence of protein S9, was expressed as His+ revertants/nmol, calculated by least-square linear regression. The gist of the method: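 Calculated as His⁺ revertants/nmol by least-squares linear regression over the linear portion of the no-S9 plate-incorporation dose–response (DMSO solutions, duplicate plates, two or three occasions). The fit ran to 10 μg/plate for most compounds, but for two compounds it ran to 5 or 20 μg/plate.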

For test [7], the system named is Salmonella typhimurium. Nature of the test: (§9) Specific mutagenicity in the presence of protein S9, was expressed as His+ revertants/nmol, calculated by least-square linear regression. The gist of the method: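 Calculated as His⁺ revertants/nmol by least-squares linear regression over the linear portion of the dose–response to 10 μg/plate. Plates received 0.8 mg Aroclor 1254-induced male rat liver S9 protein with NADPH-generating cofactors. Compounds were dissolved in DMSO and plated in duplicate on two or three occasions.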

For test [8], the system named is Salmonella typhimurium. Nature of the test: (§10) Mutagenicity determined by Ames assay in Salmonella Typhimurium strain TA98, with metabolic activation by Aroclor 1254 induced rat liver S9 at a dose of 10 ug/plate. The gist of the method: as §6
Test [9] deals with Salmonella typhimurium. Description: (§11) Mutagenicity determined by Ames assay in Salmonella Typhimurium strain TA98, without metabolic activation by Aroclor 1254 induced rat liver S9 at a dose of 5 ug/plate. In a few lines:
as §3

The test system of test [10] is Salmonella typhimurium. Description: (§12) Mutagenicity determined by Ames assay in Salmonella Typhimurium strain TA98, with metabolic activation by Aroclor 1254 induced rat liver S9 at a dose of 5 ug/plate. The gist of the method: as §6
For test [11], the system named is Salmonella typhimurium. Nature of the test: (§13) Mutagenicity determined by Ames assay in Salmonella Typhimurium strain TA98, with metabolic activation by Aroclor 1254 induced rat liver S9 at a dose of 1.0 ug/plate. The gist of the method:
as §6

Test [12] has as its system Salmonella typhimurium. Nature of the test: (§14) Mutagenicity determined by Ames assay in Salmonella Typhimurium strain TA98, with metabolic activation by Aroclor 1254 induced rat liver S9 at a dose of 0.5 ug/plate. In a few lines:
as §6

Test [13] deals with Salmonella typhimurium. The test is described as §10. The gist of the method: (§15)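 Ames plate incorporation assay, modified per Claxton, in TA98. Compounds dissolved in DMSO. Each plate received 0.8 mg S9 protein from livers of Aroclor 1254-treated male rats, plus NADPH-generating cofactors. Each dose was run in duplicate on two or three separate occasions. Values are mean His+ revertants/plate.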
This is another data set of the same source.

For test [14], the system named is Salmonella typhimurium. The description is as §8. The gist of the method:
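Ames plate incorporation assay in TA98 without S9; compounds in DMSO; doses in duplicate on two or three occasions. His+ revertants/nmol from least-squares linear regression of the linear part of the dose-response curve, up to 10 µg/plate for most compounds and to 5 or 20 µg/plate for others.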
The source holds these as a separate data set.

Test [15] has as its system Salmonella typhimurium. The test is described as §4. The gist of the method: as §1
The source holds these as a separate data set.

Test [16] concerns Salmonella typhimurium. The test is described as §13. In a few lines: as §15
This is another data set of the same source.

Test [17] concerns Salmonella typhimurium. Described as §12. The gist of the method: as §15
This is another data set of the same source.

In test [18] the test system is Salmonella typhimurium. The test is described as §14. In a few lines: as §15
This is another data set of the same source.

The test system of test [19] is Salmonella typhimurium. The description is as §9. The gist of the method:
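Ames plate incorporation assay in TA98 with 0.8 mg Aroclor 1254-induced male rat liver S9 protein per plate plus NADPH-generating cofactors; compounds in DMSO; doses in duplicate on two or three occasions. His+ revertants/nmol from least-squares linear regression of the dose-response curve's linear part, up to 10 µg/plate.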
This is another data set of the same source.

Test [20] deals with Salmonella typhimurium. The description is as §11. In a few lines:
as §1
This is another data set of the same source.

Test [21] has as its system Salmonella typhimurium. The description is as §7. The gist of the method:
as §1
The source holds these as a separate data set.

The subject of test [22] is Salmonella typhimurium. The description is as §5. In a few lines:
as §15
The source holds these as a separate data set.

In test [23] the test system is Salmonella typhimurium. Described as §2. The gist of the method: as §1
The source holds these as a separate data set.

Regarding `O[C@H]1c2ccc3c4c5c(cccc5cc3c2[C@@H]2OC2[C@@H]1O)C=C4` (stereo partly drawn), the Mutagenicity in test [1] amounted to 37; in [2], 53; in test [3], 93; in [4], 148; in [5], 172; in test [8], 287. For the same compound, the Mutagenicity in test [9] was 186; in [10], 283; in test [11], 86; in test [12], 51. The Activity in test [6] is given as 10; in [7], 12.9.

Consider `O[C@H]1C=Cc2c(ccc3c4c5c(cccc5cc23)C=C4)[C@@H]1O`, for which the Mutagenicity amounted to 36 in test [1]; 40 in [2]; 75 in [3]; 543 in test [4]; 45 in test [5]; 469 in [8]. Also, the Mutagenicity in [9] worked out at 43; in test [10], 335; in test [11] it was 100; in test [12], 67. Moreover, the Activity was 0.7 in test [6] and 9.4 in test [7].

Consider `C1=CC2OC2c2ccc3c4c5c(cccc5cc3c21)C=C4` (stereo not drawn), for which the Mutagenicity in test [1] came to 28; in [13] it was 272; in [15] it was 46; in test [16], 71; in test [17] it was 176; in [18], 58. Also, the Mutagenicity in [20] was 34; in [21], 39; in [22], 350; in test [23] it was 26. For the same compound, the Activity is 0.2 in test [14] and 5.6 in test [19].

Regarding `C1=Cc2c3ccc4ccccc4c3cc3cccc1c23` [BENZO[J]ACEANTHRYLENE], the Mutagenicity in test [1] stood at 35; in test [13] it was 694; in test [15], 38; in test [16], 103; in test [17], 429; in [18], 76. For the same compound, the Mutagenicity amounted to 38 in [20], 32 in test [21], 915 in test [22] and 39 in test [23]. Also, the figures for the Activity in test [14] and in test [19] were 0.1 and 12.9, respectively.

These data come from ChEMBL document CHEMBL1125232, “Synthesis and biological activity of bay-region metabolites of a cyclopenta-fused polycyclic aromatic hydrocarbon: benz[j]aceanthrylene” (1991).
